# Measurements gathered from unrelated publications.
# Protocols differ between the studies behind these lines.
# Target: Tyrosine-protein kinase Fer (FER, Homo sapiens, UniProt P16591)
Compound,test,setting,measurement,value
C=CC(=O)Nc1cc(Nc2nccc(Nc3cc(Cl)c(F)cc3C(C)(C)O)n2)c(OC)cc1N1CC[C@@H](N(C)C)C1,"enzyme activity, inhibitor",1 µM,inhibition,8%
COc1cc2c(N3CCN(C(=O)Nc4ccc(OC(C)C)cc4)CC3)ncnc2cc1OCCCN1CCCCC1,cell-free assay,0.5 µM,remaining signal,104%
Cc1ccc(C(=O)NCc2ccsc2)cc1C#Cc1cn(C(C)C)c2ncnc(N)c12,"enzyme activity, inhibitor",1 µM,activity vs control,92%
O=C(Nc1cnn(-c2csc(C(=O)NC3COC3)c2)c1)Nc1ccccc1Cl,"enzyme activity, inhibitor",5 µM,remaining activity,101%
N#CCCc1ccc2c(c1)-c1[nH]c3ccc([N+](=O)[O-])cc3c1CC(=O)N2,cell-free assay,0.5 µM,remaining signal,72.7%
Nc1cnc(N2CCc3cc(S(=O)(=O)Nc4c(F)cc(Cl)cc4F)cc(N4CCCC4=O)c32)nc1,"cell-free assay, competition with immobilised ligand",1 µM,remaining binding,100%
CCN(CC)CCNC(=O)c1c(C)[nH]c(/C=C2\C(=O)Nc3ccc(Cl)cc32)c1C,"enzyme activity, inhibitor",0.5 µM,remaining activity,17.7%
COc1cccc(CNC(=O)c2nc3scc(COCc4ccc(C(=O)O)cc4)c3c(=O)[nH]2)c1,"cell-free assay, competition with immobilised ligand",1 µM,remaining binding,100%
Cc1ccc(C(=O)Nc2ccc(CN3CCN(C)CC3)c(C(F)(F)F)c2)cc1C#Cc1cnc2cccnn12,enzyme activity,23.5 nM,remaining activity,94%
CC(C)(C)c1nc2c(s1)c1nc(N)ncc1c1ccc(NS(=O)(=O)c3c(F)cccc3F)c(F)c12,"enzyme activity, inhibitor, radiometric",1 µM,remaining activity,111%
CCN(CC)CCNC(=O)c1c(C)[nH]c(/C=C2\C(=O)Nc3ccc(F)cc32)c1C,"enzyme activity, inhibitor",0.3 µM,inhibition,-42%
Cc1ccc(NC(=O)c2ccc(C)c(C(F)(F)F)c2)cc1C#Cc1nn(C2CCC(O)CC2)c2ncnc(N)c12 (centres unmarked),cell-free assay,10 µM,remaining signal,67%
O=C(O)c1ccc2c3c1cccc3c(=O)n1c3ccccc3nc21,"enzyme activity, inhibitor",0.5 µM,remaining activity,96.5%
CCCCN(CCCC)C(=O)CN1C[C@H](c2cc(OC)c3c(c2)OCO3)[C@@H](C(=O)O)[C@@H]1CC(C)(C)CCC,"cell-free assay, competition with immobilised ligand",1 µM,remaining binding,100%
Cc1ccc(Nc2nccc(N(C)c3ccc4c(C)n(C)nc4c3)n2)cc1S(N)(=O)=O,"enzyme activity, inhibitor",10 µM,inhibition,71%
CC(=O)N1CCC(c2ccc(C(=O)NC3=NCCN3)cc2C(F)(F)F)CC1,"cell-free assay, competition with immobilised ligand",1 µM,remaining binding,93%
CN1CC(Oc2cnc(C#N)cc2-c2ccn3nc(NC(=O)C4CC4)cc3c2)C1,"enzyme activity, inhibitor",1 µM,inhibition,1%
Nc1ncnc2occ(-c3ccc(NC(=O)Nc4cc(C(F)(F)F)ccc4F)cc3)c12,cell-free assay,20 µM,remaining signal,9%
c1nc2c(Nc3ccc4c(c3)OCCO4)nc(Nc3ccc4c(c3)OCCO4)nc2[nH]1,"enzyme activity, inhibitor",10 µM,activity vs control,5.7%
CNC(=O)c1cc(Oc2ccc(NC(=O)Nc3ccc(Cl)c(C(F)(F)F)c3)cc2)ccn1,"enzyme activity, inhibitor",0.3 µM,inhibition,-8%
O=C(O)[C@@H]1[C@@H](Cn2nnc3ccccc3c2=O)CC[C@H]1C(=O)c1ccc(OCCC2CCOCC2)cc1,"cell-free assay, competition with immobilised ligand",1 µM,remaining binding,87%
O=c1cc(-c2cccc3c2Sc2ccccc2S3)oc(N2CCOCC2)c1,"enzyme activity, inhibitor",0.5 µM,remaining activity,103%
COc1ccc2c(c1)O[C@@H](c1ccc(OC)c(OC)c1)C[C@H]2NC(=O)C1(c2ccc3c(c2)OC(F)(F)O3)CC1,"cell-free assay, competition with immobilised ligand",1 µM,remaining binding,100%
COc1cc2ncnc(Nc3ccc(Oc4ccccc4)cc3C)c2cc1OC,"enzyme activity, inhibitor",1 µM,inhibition,54%
O=C1NC(c2ccccn2)Sc2ccccc21 (centres unmarked),"cell-free assay, competition with immobilised ligand",1 µM,remaining binding,84%
COc1cc(Nc2c(C#N)cnc3cc(OCCCN4CCN(C)CC4)c(OC)cc23)c(Cl)cc1Cl,cell-free assay,0.5 µM,remaining signal,54.6%
CNC(=O)c1cc2c(Oc3ccc(NC(=O)C4(C(=O)Nc5ccc(F)cc5)CC4)cc3)ccnc2cc1OC,"enzyme activity, inhibitor, radiometric",1 µM,inhibition,74%
CC1=C(C#N)C(c2ccc3c(c2)c(NC(=O)c2ccccc2C)nn3C)C(C#N)=C(C)N1,"cell-free assay, competition with immobilised ligand",1 µM,remaining binding,88%
COc1ccc(C(=O)Nc2sc3c(c2C(N)=O)CCCC3)cc1OC,"enzyme activity, inhibitor",0.5 µM,remaining activity,89.8%
COc1cc2nccc(Oc3ccc(NC(=O)c4c5n(n(-c6ccc(F)cc6)c4=O)CCCC5)cc3)c2cc1OC,"enzyme activity, inhibitor",0.1 µM,inhibition,-14%
COc1cc2ncnc(Nc3ccc(F)c(Cl)c3)c2cc1OCCCN1CCOCC1,cell-free assay,0.5 µM,remaining signal,94.1%
Cc1sc(C(=O)NC2COC2)cc1-n1cc(NC(=O)Nc2c(F)cccc2Cl)cn1,"enzyme activity, inhibitor",10 µM,remaining activity,90%
